The test system of data set [1] is BV-2. The data set is described as follows: Antiinflammatory activity in Japanese encephalitis virus GP78 infected mouse BV2 cells assessed as decrease in virus-induced MCP1 levels at 25 uM after 18 hrs by Western blot relative to control. Type of data set: functional. On the technique in general: A western blot detects proteins with antibodies after separation by electrophoresis.

Data set [2] concerns Mus musculus. Description: Antiinflammatory activity in Japanese encephalitis virus GP78 infected BALB/c mouse assessed as decrease in virus-induced IL6 levels at 25 mg/kg, ip twice daily after 8 to 9 days relative to control. Conditions: route intraperitoneal. Type of data set: functional. In short, it runs like this: (§1)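 BALB/c mice (4–5 weeks, either sex; 15 per group) were dosed with RA in PBS at 25 mg/kg i.p. twice daily, from day 1 after infection until the first untreated infected mouse died. IL-12, TNF-α, IFN-γ, MCP-1 and IL-6 in brain tissue lysates were quantified with a mouse cytometric bead array. Statistics used one-way ANOVA with Bonferroni post hoc comparisons.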

The test system of data set [3] is Japanese encephalitis virus. Description: Antiviral activity against Japanese encephalitis virus GP78 infected BALB/c mouse assessed as inhibition of viral mRNA transcript in mouse brain at 25 mg/kg, ip twice daily after 8 to 9 days. Type of data set: functional, organism-based. More on the design: dose 25 mg/kg.
Data set [4] relates to BV-2. The data set is described as follows: Antiinflammatory activity in Japanese encephalitis virus GP78 infected mouse BV2 cells assessed as decrease in virus-induced IFN-gamma levels at 25 uM after 18 hrs by Western blot relative to control. Format: functional.
Data set [5] concerns Japanese encephalitis virus. Description: Antiviral activity against Japanese encephalitis virus GP78 infected BALB/c mouse assessed as inhibition of viral proteins in mouse brain at 25 mg/kg, ip twice daily after 8 to 9 days by immunoblot. Type of data set: functional, organism-based. More on the design: dose 25 mg/kg.
The test system of data set [6] is Mus musculus. The data set is described as follows: Antiinflammatory activity in Japanese encephalitis virus GP78 infected BALB/c mouse assessed as decrease in virus-induced IL12 levels at 25 mg/kg, ip twice daily after 8 to 9 days relative to control. Type of data set: functional. As to conditions: route intraperitoneal. In short, it runs like this: as §1
Data set [7] deals with BV-2. The data set is described as follows: Antiinflammatory activity in Japanese encephalitis virus GP78 infected mouse BV2 cells assessed as decrease in virus-induced IL12 levels at 25 uM after 18 hrs by Western blot relative to control. Format: functional.
Data set [8] concerns Mus musculus. Description: Antiinflammatory activity in Japanese encephalitis virus GP78 infected BALB/c mouse assessed as decrease in phosphorylated NF-kappaB levels at 25 mg/kg, ip twice daily after 8 to 9 days relative to control. Type of data set: functional, organism-based. More on the design: dose 25 mg/kg. In short, it runs like this: (§2)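 BALB/c mice (4–5 weeks, either sex; 15 per group) received RA dissolved in PBS at 25 mg/kg i.p. twice daily. Dosing began one day after infection and continued until the first untreated infected mouse died. Brain protein (10 μg) was Western blotted with pNF-κB, IκB-α and Cox-2 antibodies (1:1,000), using β-tubulin as loading reference and HRP chemiluminescence detection. Groups were compared by one-way ANOVA with Bonferroni post hoc tests.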

The subject of data set [9] is Mus musculus. The data set is described as follows: Toxicity in BALB/c mouse assessed as behavioral activity at 25 mg/kg, ip twice daily. As to conditions: in vivo. Type of data set: organism-based. More on the design: dose 25 mg/kg, route intraperitoneal. The method in brief: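 Uninfected BALB/c mice (4–5 weeks, either sex; 15 per group) received RA alone, dissolved in PBS, at 25 mg/kg i.p. twice daily. Behavior was observed and compared with a PBS-injected control group.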

Data set [10] deals with Mus musculus. The data set is described as follows: Antiinflammatory activity in Japanese encephalitis virus GP78 infected BALB/c mouse assessed as decrease in virus-induced TNFalpha levels at 25 mg/kg, ip twice daily after 8 to 9 days relative to control. Type of data set: functional. As to conditions: route intraperitoneal. In short, it runs like this:
as §1

Data set [11] has as its system Japanese encephalitis virus. The data set is described as follows: Antiviral activity against Japanese encephalitis virus GP78 infected BALB/c mouse assessed as reduction in mortality rate at 25 mg/kg, ip twice daily administered 1 day post viral-challenge. Type of data set: functional. Conditions: route intraperitoneal. More on the design: scale not given: the % may be the effect or the level left. The method in brief:
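Survival was followed in infected BALB/c mice (4–5 weeks, either sex; 15 per group). Animals received RA in PBS at 25 mg/kg i.p. twice daily, from day 1 post-infection until the first untreated infected animal died. Symptoms (limb paralysis, tremor, piloerection, stiffening) were recorded alongside deaths.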

Data set [12] has as its system Mus musculus. Description: Antiinflammatory activity in Japanese encephalitis virus GP78 infected BALB/c mouse assessed as decrease in virus-induced MCP1 levels at 25 mg/kg, ip twice daily after 8 to 9 days relative to control. As to conditions: route intraperitoneal. Format: functional. The method in brief: as §1
The subject of data set [13] is Japanese encephalitis virus. Description: Antiviral activity against Japanese encephalitis virus GP78 infected BALB/c mouse assessed as reduction of activated microglia in mouse brain at 25 mg/kg, ip twice daily. Type of data set: functional, organism-based. More on the design: dose 25 mg/kg. In short, it runs like this: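 RA was given at 25 mg/kg i.p. twice daily to infected BALB/c mice. Mice were perfused with PBS containing 7 U/ml heparin, then with 2.5% paraformaldehyde. Cryostat brain sections were stained for Iba-1, and star-shaped activated microglia were counted.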

For data set [14], the system named is BV-2. Description: Antiinflammatory activity in Japanese encephalitis virus GP78 infected mouse BV2 cells assessed as decrease in virus-induced IL6 levels at 25 uM after 18 hrs by Western blot relative to control. Type of data set: functional.
The test system of data set [15] is BV-2. The data set is described as follows: Antiinflammatory activity in Japanese encephalitis virus GP78 infected mouse BV2 cells assessed as decrease in virus-induced TNFalpha levels at 25 uM after 18 hrs by Western blot relative to control. Format: functional.
Data set [16] concerns Mus musculus. The data set is described as follows: Antiinflammatory activity in Japanese encephalitis virus GP78 infected BALB/c mouse assessed as decrease in virus-induced IFN-gamma levels at 25 mg/kg, ip twice daily after 8 to 9 days relative to control. Type of data set: functional. As to conditions: route intraperitoneal. The method in brief:
as §1

Data set [17] concerns Mus musculus. Description: Antiinflammatory activity in Japanese encephalitis virus GP78 infected BALB/c mouse assessed as increase in IkappaB-alpha levels at 25 mg/kg, ip twice daily after 8 to 9 days relative to control. More on the design: dose 25 mg/kg. Format: functional, organism-based. The method in brief: as §2
Data set [18] relates to Mus musculus. Description: Antiinflammatory activity in Japanese encephalitis virus GP78 infected BALB/c mouse assessed as decrease in Cox2 levels at 25 mg/kg, ip twice daily after 8 to 9 days relative to control. More on the design: dose 25 mg/kg. Format: functional, organism-based. The method in brief:
as §2

Calls of active or inactive are those of the source. No cut-off for these calls is given here.

Turning to `O=C(/C=C/c1ccc(O)c(O)c1)O[C@H](Cc1ccc(O)c(O)c1)C(=O)O` [ROSMARINIC ACID], the “fold change (FC)” value worked out at 25 in data set [1]; 9 in [2]; 12 in [4]; 5 in data set [6]; 13 in [7]; 18 in data set [10]. The “fold change (FC)” value turned out to be 100 in [12], 12.5 in data set [14], 14 in [15] and 6 in [16]. The outcome in [3], in data set [5], in [8], in [13], in data set [17] and in data set [18] was Active. For the same molecule, the results for the Activity entry in [9] and in data set [11] were “Non-toxic” and 20%, respectively.

The values above are taken from ChEMBL document CHEMBL1143410, “Antiviral and anti-inflammatory effects of rosmarinic acid in an experimental murine model of Japanese encephalitis” (Antimicrob Agents Chemother, 2007).
